Data published in PubChem BioAssay AID504383 (The Scripps Research Institute Molecular Screening Center, 2011).
About 1,200 (48%) of roughly 2,500 compounds were called active. So high a share suggests a set chosen from earlier hits. The list shows a part of the results. Unmarked numbers belong to inactive results.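 How the source made its calls: active means mean activation above the low control average plus 3 SD, as set in the primary screen (cut at about 12% in these data); inactive means the rest.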

target: Troponin I, cardiac muscle (Homo sapiens) + Troponin T, cardiac muscle (Homo sapiens) + Troponin C, slow skeletal and cardiac muscles (Homo sapiens) (UniProt P19429+P45379+P63316); experiment: cardiac RTF calcium sensitivity activators, confirmation, biochemical, IANBD-TnC fluorescence, triplicate (AID 504383); settings: IANBD-labeled cardiac RTF, Ca2+ sensitivity fluorescence; at 7.2 µM; hits give high values; scaled from EC20 to saturating calcium; tested at EC20 calcium, 0.472 mM;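 further: 0% = DMSO at 0.472 mM calcium and 100% = DMSO at 2.9 mM calcium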
Procedure, shortened: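 System: Labelled thin filament complex | Technique: Filament fluorescence intensity | Benchmarks: Low control EC20 calcium, high control EC100 calcium | Timing: 15 min at 25 °C | Compound dosing: One dose, 7.2 µM nominal | Probe or stimulus: Ca2+ 0.472 mM, EC20 level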

Structure (SMILES) | activation
O=S1(=O)CCOC[C@H](CC2CCCCC2)N1Cc1ccccc1 | 3.3%
CCn1c(C(C)NC(C)=O)nc2ccccc21 (stereo unspecified) | 16.6% (active)
CCN(CC)c1ccc(/C=C2\C(=N)N3N=C(CC(=O)N4CCOCC4)SC3=NC2=O)cc1 | 16.5% (active)
COc1cc(/C=N/NC(=O)c2cc(-c3ccccc3Cl)nc3ccccc23)cc(OC)c1O | 15.8% (active)
CC(=O)Nc1sc2c(c1-c1nc3ccccc3s1)CCN(C(C)C)C2 | 10.5%
COc1ccc(N=Cc2sc(O)c3ccccc23)cc1 | 152% (active)
CCN(CC)c1ccc(/C=c2\sc3nnc(-c4ccccc4Cl)n3c2=O)cc1 | 72.8% (active)
CNc1ccc2c3c(cccc13)C(=O)N(C)C2=O | 44.4% (active)
Cc1ccc(C)c(C2=NNC(=O)CC2)c1 | 2.35%
COc1ccc2nc(C)c3cc(C)oc3c2c1 | 71.2% (active)
Cc1c(C(=O)NCc2ccco2)cccc1[N+](=O)[O-] | 11.7% (active)
Cc1ccc(NC(=O)CC2SC3=NCCCN3C2=O)c(C)c1 (stereo unspecified) | 9.67%
C(=N\c1nc2ccccc2n1CCN1CCOCC1)/c1cccs1 | 2.67%
COc1ccc(-c2noc(CCC(=O)NCCc3ccccc3)n2)cc1 | 10.9%
COc1cc(/C=C/C(O)=C/C(=O)/C=C/c2ccc(O)cc2)ccc1O | 8.41%
COc1ccc(CN(Cc2cccn2C)S(=O)(=O)c2ccccc2)cc1 | 9.11%
CCCOc1ccc(-c2nn(-c3ccccc3)cc2/C=C2\SC(N)=NC2=O)cc1 | -0.61%
CCOc1ccc(N2C(=O)CC(SCc3nc4ccccc4[nH]3)C2=O)cc1 (stereo unspecified) | 16.2% (active)
COc1ccc(OC)c(C2C3CN(C(C)C)CC=C3C(C#N)=C(N)C2(C#N)C#N)c1 (stereo unspecified) | 17.8% (active)
Nc1cnccc1C(=O)O | 26% (active)
COc1ccc(C2=NN(C(=O)COC(=O)c3ccc(NC(=O)CC#N)cc3)C(c3ccco3)C2)cc1 (stereo unspecified) | 14.7% (active)
CC(/C=N/Nc1ccc2nncn2n1)=C\c1ccccc1 | 70.4% (active)
CCCCNC(=O)Nc1nnc(-c2ccccc2)o1 | 10.1%
Cc1cccc(N2C(=O)c3cccc4c(N(C)CCO)ccc(c34)C2=O)c1 | 6.7%

Structure (SMILES) | activation
CN1CCc2c(sc3c2C(=O)NC(c2ccco2)N3)C1 (stereo unspecified) | 1.53%
Cc1cccc2cc3c(N)c(C(=O)N4CCCc5ccccc54)sc3nc12 | 6.58%
COc1ccc(OC)c(/C=C/c2nc3ccccc3[nH]c2=O)c1 | 6.55%
CN1CCN(C2=CC3=CC(=C(C#N)C#N)CCC3CC2)CC1 (stereo unspecified) | 6.77%
CCCn1c(CN2CCN(C(=O)OCC)CC2)nc2cc(NC(=O)CC)ccc21 | 8.96%
COCCN(CCOC)Cc1c(O)ccc2c1O/C(=C\c1ccco1)C2=O | 9.93%
O=C(N/N=C/c1cc(Cl)cc(Cl)c1O)c1ccncc1 | 17.9% (active)
Cc1ccc(-c2nc(N)n(C(=O)c3cccnc3)n2)cc1 | 148% (active)
NC(=O)NC(=O)COC(=O)c1cccc(NS(=O)(=O)/C=C/c2ccccc2)c1 | 38.6% (active)
O=C(O)[C@@H]1[C@H]2C[C@H]3c4[nH]c5ccccc5c4CCN3C[C@@H]2CC[C@@H]1O | 1.98%
CCN(CC)C(=O)Cn1c(C)c(/C=C/c2cc[n+](C)cc2)c2ccccc21 | 6.95%
C=CCOc1ccc(/C=C2\SC(=Nc3cccnc3)NC2=O)cc1 | 6.73%
CCOC(=O)N1CCC(Nc2nc3ccccc3nc2NS(=O)(=O)c2ccc(Cl)cc2)CC1 | 11.1%
O=C1S/C(=C\c2ccc(N3CCOCC3)o2)C(=O)N1Cc1ccc(F)cc1 | 3.92%
CCOC(=O)c1c(NC(=O)c2ccno2)c2cc([N+](=O)[O-])ccc2n1C | 4.78%
CCCN(CCC)C(=O)C1c2ccccc2Oc2ccccc21 | 16.6% (active)
CC1CCN(c2ccc3c(c2)S(=O)(=O)c2ccccc2C3=O)CC1 | 9.57%
CSc1nc(C)nc(N/C=C(\C#N)S(=O)(=O)c2ccccc2Cl)n1 | 6.97%
CCN(CC)Cc1c(O)ccc2c1O/C(=C\C=C\c1ccccc1)C2=O | 13.5% (active)
COc1ccccc1N1CCN(C(=O)c2cn(-c3ccccc3)nc2-c2cccnc2)CC1 | 10%
O=C1c2cccc3c(N4CCCCC4)ccc(c23)C(=O)N1c1cccc(O)c1 | 33.3% (active)
O=C(NCC(=O)N1CCN(c2ncccn2)CC1)c1ccccc1OC(F)F | 0.94%
CCn1c(CNc2ccc(C(=O)O)cc2)nc2ccccc21 | -2.9%
Cc1ccc(S(=O)(=O)N2CCN(c3ncccn3)CC2)cc1C | 4.74%

Structure (SMILES) | activation
CCOc1ccccc1N(CC(=O)Nc1ccc(OC)c(OC)c1)S(=O)(=O)c1ccccc1 | 5.99%
Cc1ccc(-c2nc(N)sc2CC(=O)OCC(=O)NCCC(C)C)cc1 | 10.3%
CC(COC(=O)c1ccccc1)(COC(=O)c1ccccc1)/[N+]([O-])=C/c1ccccc1 | 32% (active)
CCOC(=O)c1sc(=NC(=O)c2cc(OC)c(OC)c(OC)c2)n(C)c1C | 266% (active)
O=C(c1ccccc1)N1CCN(C(=O)c2ccccc2)CC1 | 4.62%
O=C1NC(=Nc2ccccc2Cl)S/C1=C\c1cc([N+](=O)[O-])ccc1O | 20.8% (active)
COc1cc(SC)ccc1C(=O)Nc1nc2ccccc2[nH]1 | 9.59%
Cc1ccc2c(c1)c(/C=C/c1cc[n+](C)cc1)c(C)n2C | 11%
O=C(COC(=O)C1CCC1)NCc1ccccc1 | 286% (active)
CCO[C@@H]1OC(C(=O)O)=C[C@H](c2coc3ccccc3c2=O)[C@H]1CCCO | 9.42%
CN(C)c1ccc(/C=C2\CCC/C(=C\c3ccccc3)C2=O)cc1 | 0.5%
COC(=O)c1ccc(NC(=O)c2snnc2-c2ccccc2)cc1 | 11.7% (active)
Cc1noc(C)c1C(=O)Nc1nc2ccccc2s1 | 28.4% (active)
COC(=O)CN(c1cc(OC)ccc1OC)S(=O)(=O)c1ccc(OC)c(OC)c1 | 14.6% (active)
CCCOc1cc(N(CC)CC)ccc1/C=C(/C#N)c1nc2ccc(C)cc2[nH]1 | 30.9% (active)
C=C(C)c1cccc(C(C)(C)NC(=O)Nc2cccnc2)c1 | 15.5% (active)
COc1ccc(C(=O)Nc2cc(C(C)=O)c(/C=C/N(C)C)oc2=O)cc1 | 30.3% (active)
CCOC(=O)c1cn(-c2ccc(F)c(F)c2F)c2c(F)c(F)c(F)cc2c1=O | 10.3%
CCN(CC)c1ccc(/C=C2/C(=O)c3ccc(C(=O)O)cc3C2=O)cc1 | 21.9% (active)
CC1(C)CC(=O)C2=C(C1)OC(N)=C(C#N)C21CCN(Cc2ccccc2)CC1 | 12.4% (active)
NC(=O)c1c(NC(=O)C2COc3ccccc3O2)sc2c1CCN(Cc1ccccc1)C2 (stereo unspecified) | 5.35%
O=C(c1ccncc1)N(Cc1ccccc1)Cc1nc2ccccc2c(=O)[nH]1 | 9.24%
CN(C)c1ccc(/C=C2\SC(=O)N(CC(O)Cn3c4ccccc4c4ccccc43)C2=O)cc1 (stereo unspecified) | 14.3% (active)
COC(=O)c1cc2c(cc1NC(=O)CSCCc1ccccn1)OCO2 | 7.4%

Structure (SMILES) | activation
O=C(COC(=O)/C=C/c1ccc(Cl)cc1)NCCN1C(=O)CSC1=O | 4.03%
CCn1nnnc1SCC(=O)N1CCCc2ccccc21 | 10.8%
Cc1sc(NC(=O)CSc2nnc(C(C)C)n2C)c(C#N)c1C | 80.6% (active)
COc1ccc(C(=O)Cn2cnc3ccccc3c2=O)cc1OC | 6.44%
CCN(CC)C(=S)SCC(=O)c1c(C)[nH]c2ccccc12 | 27% (active)
CC1CCCCC1NS(=O)(=O)CCNC(=O)c1ccccc1 (stereo unspecified) | 1.54%
COc1ccc(NC(=O)C2CC2)cc1OC1CCCC1 | -0.05%
COc1ccc(C2c3ccc(O)cc3Oc3ncn(CCN4CCOCC4)c(=N)c32)cc1OC (stereo unspecified) | 23% (active)
O=C(O)c1cccc([N+](=O)[O-])c1C(=O)Nc1cccc2ccccc12 | 14.4% (active)
CC(C)n1cc(/C=C/c2cc[n+](C)cc2)c2ccccc21 | 31.7% (active)
CC(C)(C)c1ccc(C(=O)NC(=S)Nc2ccc(N3CCOCC3)cc2)cc1 | 0.7%
COc1cccc(/C=C/C(=C2\C(=O)N(c3ccccc3)N=C2C)c2ccc(Br)cc2)c1OC | 4.48%
CSC(=NCc1ccco1)NC#N | 5.56%
CCOC(=O)c1ccc(-n2c(CCC(=O)O)ccc2-c2cccs2)cc1 | 2.47%
Cc1ccc(NC(=O)CN(C)c2ccc(S(=O)(=O)N3CCCC3)cn2)cc1 | 94.3% (active)
c1ccc2c(c1)CCCN2Cc1nnc2n1CCCCC2 | 92% (active)
COc1ccccc1NS(=O)(=O)c1cc([N+](=O)[O-])ccc1N/N=C/c1c(C)[nH]c2ccccc12 | 27.9% (active)
Cc1cccc(N2CCN(C(=O)Cn3nc(Cc4ccncc4)c4ccccc4c3=O)CC2)c1C | 25.3% (active)
COC(=O)c1ccc(OC)c(OC2CCCC2)c1 | 6.45%
Cc1cc(=O)n2nc(N3CCCC3C(=O)Nc3ccc(C(C)C)cc3)sc2n1 (stereo unspecified) | 426% (active)
COc1ccc(C(=O)OC/C(O)=C(\C#N)c2nc3ccccc3[nH]2)cc1S(=O)(=O)N1CCOCC1 | -0.63%
CCOC(=O)C1=C(C)N(CCCCCC(=O)O)C(=O)NC1c1ccccc1Cl (stereo unspecified) | 6.32%
CC1(C)CC(=O)C(CC2CCCCC2=O)C(=O)C1 (stereo unspecified) | 15.2% (active)
CN(C)c1ccc(/C=C(/C#N)C(=O)NCc2ccccc2)o1 | 12.4% (active)
